The source of these data is ChEMBL document CHEMBL2331369, “Transport by OATP1B1 and OATP1B3 enhances the cytotoxicity of epigallocatechin 3-O-gallate and several quercetin derivatives” (J Nat Prod, 2013).

In data set [1] the test system is CHO. Description: Induction of apoptosis in CHO cells expressing OATP1B3 haplotype 1 at 10 uM after 48 hrs using propidium iodide and FITC Annexin V staining by flow cytometry. The class given is functional, Cricetulus griseus. The gist of the method:
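Seeded at 90 000 cells/well for 24 h, then 5 mM sodium butyrate for 24 h, then 10 μM compound for 48 h. Medium and washes pooled with trypsinized cells, spun at 300g for 5 min. Stained with FITC Annexin V plus 4 μg/mL propidium iodide for 20 min in the dark, then flow cytometry. DMSO control; three independent experiments averaged.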
In general terms: In flow cytometry, cells or beads pass a laser one at a time.

The test system of data set [2] is CHO. Description: Cytotoxicity against CHO cells expressing OATP1B3 haplotype 1 after 48 hrs by […] CellTiter-Glo assay. The class given is functional, cell-based. To be noted: Cricetulus griseus. The gist of the method:
(§1)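 Seeded at 1600 cells/well, 24 h culture, then 5 mM sodium butyrate induction for 24 h. Cells then exposed to a range of compound concentrations for 48 h in medium with 10% FBS. CellTiter-Glo readout, expressed as percent of DMSO control. IC50 from at least three independent experiments, mean ± SEM.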

Data set [3] concerns CHO. Description: Cytotoxicity against CHO cells expressing OATP1B1*1b after 48 hrs by […] CellTiter-Glo assay. The class given is functional, cell-based. The note with it: Cricetulus griseus. The essentials:
as §1

Data set [4] concerns CHO. The experiment in a line: Cytotoxicity against wild type CHO cells after 48 hrs by […] CellTiter-Glo assay. The class given is cell-based, Cricetulus griseus. To be noted: for Activity: chinese hamster, cho; for IC50: Cricetulus griseus, CHO. The essentials:
as §1
On the technique in general: In ATP-based viability assays light output follows the ATP content of the culture.

Data set [5] concerns CHO. The experiment in a line: Inhibition of OATP1B3 haplotype 1 (unknown origin) expressed in CHO cells assessed as reduction of [3H]dehydroepiandrosterone sulfate at 50 uM after 5 mins. To be noted: Homo sapiens. The class given is cell-based. The essentials:
(§2)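 Uptake in stably transfected CHO cells grown with 10% FBS. Test compound at 50 μM with 1% DMSO as control. Substrates 0.1 μM E3S or E17βG for 20 s, or 0.5 μM DHEAS for 5 min, all at 37 °C. Net OATP uptake is taken as the wild-type CHO signal subtracted. Values are percent of DMSO control, mean ± SEM of one representative of three experiments.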

Data set [6] relates to CHO. Description: Inhibition of OATP1B3 haplotype 1 (unknown origin) expressed in CHO cells assessed as reduction of [3H]estradiol 17beta-glucuronide at 50 uM after 20 seconds. The class given is cell-based. To be noted: Homo sapiens. The gist of the method: as §2
For data set [7], the system named is CHO. Description: Inhibition of OATP1B3 haplotype 1 (unknown origin) expressed in CHO cells assessed as reduction of [3H]estrone-3-sulfate at 50 uM after 20 seconds. It counts as cell-based. The note with it: Homo sapiens. The essentials: as §2
Data set [8] concerns CHO. Description: Inhibition of OATP1B1*1b (unknown origin) expressed in CHO cells assessed as reduction of [3H]dehydroepiandrosterone sulfate at 50 uM after 5 mins. The class given is cell-based. The note with it: Homo sapiens. The gist of the method: as §2
Data set [9] relates to CHO. The experiment in a line: Inhibition of OATP1B1*1b (unknown origin) expressed in CHO cells assessed as reduction of [3H]estradiol 17beta-glucuronide at 50 uM after 20 seconds. It counts as cell-based. The note with it: Homo sapiens. The gist of the method: as §2
Data set [10] deals with CHO. Description: Inhibition of OATP1B1*1b (unknown origin) expressed in CHO cells assessed as reduction of [3H]estrone-3-sulfate at 50 uM after 20 seconds. It counts as cell-based. To be noted: Homo sapiens. The essentials: as §2
The subject of data set [11] is CHO. Description: Cell cycle arrest in CHO cells expressing OATP1B3 haplotype 1 assessed as accumulation at G0/G1 phase at 10 uM after 48 hrs using propidium iodide staining by flow cytometry. To be noted: Cricetulus griseus.
In data set [12] the test system is CHO. The experiment in a line: Cell cycle arrest in CHO cells expressing OATP1B3 haplotype 1 assessed as accumulation at G0/G1 phase at 1 uM after 48 hrs using propidium iodide and FITC Annexin V staining by flow cytometry. To be noted: Cricetulus griseus. The class given is functional, cell-based. The essentials: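 Cells plated at 90 000/well for 24 h, held 36 h serum-free to synchronize in G0, induced 24 h with 5 mM sodium butyrate, then compound for 48 h. Fixed in 70% ice-cold ethanol at 4 °C overnight, then 40 min in PBS with 25 μg/mL RNase and 12.5 μg/mL propidium iodide. DNA content by flow cytometry; two independent experiments averaged.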

The subject of data set [13] is CHO. Description: Induction of apoptosis in CHO cells expressing OATP1B3 haplotype 1 at 1 uM after 48 hrs using propidium iodide and FITC Annexin V staining by flow cytometry. It counts as functional, Cricetulus griseus. The gist of the method: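 Wild-type and OATP1B3 CHO cells plated at 90 000/well for 24 h, induced 24 h with 5 mM sodium butyrate, then compound 48 h (DMSO control). Medium and trypsinized cells pooled, spun 5 min at 300g, PBS-washed. Stained 20 min in the dark with FITC Annexin V and 4 μg/mL propidium iodide, then flow cytometry. Two independent experiments, values averaged.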

The subject of a further data set is Plasma. The experiment in a line: Plasma concentration in human at 1600 mg. It counts as ADME, cell-free.
Data set [14] concerns the target T1, Albumin (Homo sapiens, UniProt P02768). Description: Binding affinity to human serum albumin at 1 uM. The note with it: isolated protein. It counts as ADME.
The target in data set [15] is T1, Albumin. Description: Binding affinity to human serum albumin at 10 uM. It counts as ADME. The note with it: isolated protein.
The test system of data set [16] is CHO. Description: Cytotoxicity against CHO cells expressing OATP1B3 haplotype 1 after 48 hrs by […] CellTiter-Glo assay relative to wild type CHO cells. It counts as functional, Cricetulus griseus. The essentials:
(§3)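 CHO cells stably expressing OATP1B1*1b or OATP1B3, and wild-type CHO, in DMEM with 10% FBS. Seeded at 1600 cells/well and cultured 24 h. Then 24 h with 5 mM sodium butyrate to induce expression, then graded compound concentrations for 48 h. Viability read by CellTiter-Glo as percent of DMSO control. IC50 from mean ± SEM of at least three independent experiments.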

The test system of data set [17] is CHO. The experiment in a line: Cytotoxicity against CHO cells expressing OATP1B1*1b after 48 hrs by […] CellTiter-Glo assay relative to wild type CHO cells. It counts as functional, Cricetulus griseus. The essentials: as §3
Data set [18] concerns CHO. Description: Activation of OATP1B3 haplotype 1 (unknown origin) expressed in CHO cells assessed as increase of [3H]estradiol 17beta-glucuronide at 50 uM after 20 seconds relative to control. The class given is cell-based. The note with it: Homo sapiens. The essentials: as §2
Data set [19] deals with CHO. Description: Activation of OATP1B3 haplotype 1 (unknown origin) expressed in CHO cells assessed as increase at 50 uM after relative to control. The note with it: Homo sapiens.

Structures are written as SMILES. Calls of active or inactive are those of the source. The calls are words filed in the database; no cut-off is given here.

T1 sequence (P02768 whole entry): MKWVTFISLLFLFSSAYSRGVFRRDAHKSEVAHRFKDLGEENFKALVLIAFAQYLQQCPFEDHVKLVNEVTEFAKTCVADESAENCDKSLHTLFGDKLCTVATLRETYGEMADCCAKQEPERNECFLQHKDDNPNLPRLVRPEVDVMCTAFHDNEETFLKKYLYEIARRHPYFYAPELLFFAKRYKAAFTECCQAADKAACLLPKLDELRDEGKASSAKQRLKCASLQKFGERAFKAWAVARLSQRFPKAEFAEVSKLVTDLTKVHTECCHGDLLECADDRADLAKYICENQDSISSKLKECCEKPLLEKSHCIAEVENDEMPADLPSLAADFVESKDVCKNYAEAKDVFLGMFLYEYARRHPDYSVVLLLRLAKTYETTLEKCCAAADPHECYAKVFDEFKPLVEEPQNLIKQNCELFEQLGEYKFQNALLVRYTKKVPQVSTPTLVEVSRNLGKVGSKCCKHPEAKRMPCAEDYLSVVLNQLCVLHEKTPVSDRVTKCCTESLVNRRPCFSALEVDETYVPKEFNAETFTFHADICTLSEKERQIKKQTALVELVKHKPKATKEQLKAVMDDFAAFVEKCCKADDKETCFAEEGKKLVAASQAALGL

Usually IC50 stands for the concentration at which inhibition is half-maximal. A high value points to weaker potency in that assay. `Nc1ccc(C(=O)Oc2c(-c3ccc(O)c(O)c3)oc3cc(O)cc(O)c3c2=O)cc1O`: the Activity with CHO [1] was 70%; in the data set with CHO [4], “Non-toxic”. In the data set on CHO [2], the IC50 was found to be 4.1 µM. For the same compound, the result in the data set with CHO [3] and in the data set on CHO [11] was inactive. The inhibition result in the data set with CHO [5], in the data set with CHO [6], with CHO [7], with CHO [8], in the data set on CHO [9] and in the data set on CHO [10] was “Active” in each case.

For `O=C(Oc1cc(-c2oc3cc(O)cc(O)c3c(=O)c2O)ccc1O)c1cc(O)c(O)c(O)c1`, the results for the IC50 in the data set on CHO [2] and in the data set on CHO [3] were 6.8 µM and 7.9 µM, respectively. Also, the Activity result in the data set with CHO [4] is listed as “Non-toxic”. The inhibition result in the data set with CHO [5], with CHO [6], with CHO [7], with CHO [8], in the data set with CHO [9] and in the data set on CHO [10] was “Active” each time.

In the case of `O=C(O[C@@H]1Cc2c(O)cc(O)cc2O[C@@H]1c1cc(O)c(O)c(O)c1)c1cc(O)c(O)c(O)c1` [EPIGALOCATECHIN GALLATE], the result with CHO [12] was Active. For the same compound, the Activity came out at 15% with CHO [13], 99% at Albumin [14] and 85% on Albumin [15]. The compound also yielded a concentration in the data set with Plasma of 11.3 µM. Also, the concentration for half-maximal inhibition (IC50) with CHO [2] came out at 3.2 µM; in the data set with CHO [3] it was 7.7 µM; in the data set with CHO [4], 271 µM. In addition, the “fold change (FC)” value in the data set on CHO [16] was 85; in the data set on CHO [17], 35.

On to `NCCCOc1cc(-c2oc3cc(O)cc(O)c3c(=O)c2O)ccc1O`, for which the outcome in the data set on CHO [2] and in the data set on CHO [3] was inactive. Also, in the data set on CHO [4], the Activity result was “Non-toxic”. For the same compound, the inhibition entry in the data set on CHO [5], in the data set with CHO [6] and with CHO [7] was “Active” each time.

For the compound `CCCOc1cc(O)cc2oc(-c3ccc(O)c(O)c3)c(O)c(=O)c12`, the IC50 with CHO [2] is 11.8 µM; in the data set on CHO [3], 42.6 µM; in the data set with CHO [4] it was 111 µM. Besides, the fold change (FC) with CHO [18] is 3. Moreover, the inhibition entry in the data set with CHO [5], with CHO [8], with CHO [9] and with CHO [10] was “Active” throughout.

`O=C(Oc1c(-c2ccc(O)c(O)c2)oc2cc(O)cc(O)c2c1=O)c1cc(O)c(O)c(O)c1`: the figures for the Activity in the data set on CHO [1] and with CHO [4] were 32% and “Non-toxic”, respectively. In addition, the values for the IC50 in the data set with CHO [2] and in the data set with CHO [3] were 3.8 µM and 3.5 µM, respectively. Besides, the inhibition result with CHO [5], in the data set on CHO [6], with CHO [7], in the data set on CHO [8], in the data set with CHO [9] and with CHO [10] was “Active” in each case. In addition, the result with CHO [11] was inactive.

For the compound `Nc1cc(C(=O)Oc2c(-c3ccc(O)c(O)c3)oc3cc(O)cc(O)c3c2=O)ccc1O`, the outcome with CHO [2] and in the data set on CHO [3] was inactive. In addition, the Activity result in the data set on CHO [4] is “Non-toxic”. In addition, the outcome in the data set on CHO [19] was Active.
